Data on nine compounds can be found in ChEMBL document CHEMBL1127041, “(Imidazolylphenyl)pyrrol-2-one inhibitors of cardiac cAMP phosphodiesterase” (J Med Chem, 1993).

Experiment [1] in a line: (§1) Inhibition of cAMP PDE in canine cardiac tissue. Also noted: species or system Canis lupus familiaris. The essentials: (§2)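 The enzyme was partially purified cAMP phosphodiesterase from canine brain or cardiac tissue. IC50 is the concentration giving 50% inhibition, taken from the mean of three separate dose-response determinations. Near the IC50, inhibition at the test doses ranged by less than ±8%.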

The subject of experiment [2] is Canis familiaris. Kind of experiment: Mean percentage change in heart rate of pentobarbital anesthetized dogs at 1 mg/kg. Type of experiment: functional, Canis lupus familiaris. In outline:
(§3)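 Pentobarbital-anesthetized dogs were given the agent intravenously at 1 and 3 mg/kg. Left ventricular dP/dt, heart rate and mean arterial pressure were monitored. Values are mean percent change from control ± SEM, n = 4.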

Experiment [3] deals with Canis familiaris. Description: Mean percentage change in the left ventricular contractility (dP/dt) in pentobarbital anesthetized dogs at 1 mg/kg. Type of experiment: functional, Canis lupus familiaris, Heart left ventricle. The essentials: as §3
For experiment [4], the species on record is Mustela putorius furo. Description: In vitro inotropic effect, 20% increase in the force of contraction of isolated ferret papillary muscle strips. Type of experiment: functional. The conditions noted are these: Muscle tissue. The essentials:
(§4)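 Isolated ferret papillary muscle in vitro. The read-out is the dose that gives a 20% rise in contractile force over control (EC20). "NR" means this rise was not reached at 100 μM.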

Experiment [5] deals with Canis familiaris. Kind of experiment: Percentage decrease in Mean arterial pressure in pentobarbital anesthetized dogs at 1 mg/kg. Type of experiment: functional, Canis lupus familiaris, Artery. The essentials:
as §3

The species named for experiment [6] is Canis lupus familiaris. Kind of experiment: Percentage inhibition of cAMP PDE in canine brain tissue. Type of experiment: tissue-based. The conditions noted are these: dose or concentration not given here.
The subject of experiment [7] is Canis familiaris. Description: Percentage decrease in Mean arterial pressure in pentobarbital anesthetized dogs at 3 mg/kg. Type of experiment: functional, Canis lupus familiaris, Artery. In outline:
as §3

Experiment [8] concerns Canis familiaris. Kind of experiment: Mean percentage change in heart rate of pentobarbital anesthetized dogs at 3 mg/kg. Type of experiment: functional, Canis lupus familiaris. In outline: as §3
Experiment [9] relates to Canis familiaris. Description: Mean percentage change in the left ventricular contractility (dP/dt) in pentobarbital anesthetized dogs at 3 mg/kg. Type of experiment: functional, Canis lupus familiaris, Heart left ventricle. The essentials: as §3
Experiment [10] is filed under the species Canis lupus familiaris. Kind of experiment: Inhibition of cAMP PDE in canine brain. To be noted: concentration not given here. The essentials:
as §2

For experiment [11], the species on record is Mustela putorius furo. Description: In vitro inotropic effect, 20% increase in the force of contraction of isolated ferret papillary muscle strips (Not reached at 100 uM). The conditions noted are these: Muscle tissue. Type of experiment: functional. In outline: as §4
For experiment [12], the species on record is Canis lupus familiaris. The experiment is described as §1. The conditions noted are these: concentration not given here. In outline: as §2
Experiment [13] in a line: Inhibition of cAMP PDE from canine brain. Also noted: species or system Canis lupus familiaris. In outline:
as §2

Experiment [14] is filed under the species Mustela putorius furo. Description: In vitro inotropic effect, 20% increase in the force of contraction of isolated ferret papillary muscle strips (two EC20 determinations). Type of experiment: functional. To be noted: Muscle tissue. In outline:
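Contractile force was measured in isolated ferret papillary muscle in vitro. EC20 is the dose that gives a 20% increase in force. Two separate EC20 determinations were made.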

In experiment [15] the test system is Canis familiaris. Description: Mean percentage change in the left ventricular contractility (dP/dt) in pentobarbital anesthetized dogs at 0.3 mg/kg. Type of experiment: functional, Canis lupus familiaris, Heart left ventricle. In outline:
(§5)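 Pentobarbital-anesthetized dogs received doses of 0.1 and 0.3 mg/kg. Left ventricular dP/dt, heart rate and mean arterial pressure were monitored. Values are mean percent change from control ± SEM, n = 6.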

For experiment [16], the system named is Canis familiaris. Kind of experiment: Mean percentage change in heart rate of pentobarbital anesthetized dogs at 0.3 mg/kg. Type of experiment: functional, Canis lupus familiaris. In outline:
as §5

Experiment [17] has as its system Canis familiaris. Description: Mean percentage change in heart rate of pentobarbital anesthetized dogs at 0.1 mg/kg. Type of experiment: functional, Canis lupus familiaris. In outline:
as §5

Experiment [18] concerns Canis familiaris. Description: Mean percentage change in the left ventricular contractility (dP/dt) in pentobarbital anesthetized dogs at 0.1 mg/kg. Type of experiment: functional, Canis lupus familiaris, Heart left ventricle. In outline: as §5
In experiment [19] the test system is Canis familiaris. Kind of experiment: Percentage decrease in Mean arterial pressure in pentobarbital anesthetized dogs at 0.1 mg/kg. Type of experiment: functional, Canis lupus familiaris, Artery. The essentials: as §5
Experiment [20] concerns Canis familiaris. Kind of experiment: Percentage decrease in Mean arterial pressure in pentobarbital anesthetized dogs at 0.3 mg/kg. Type of experiment: functional, Canis lupus familiaris, Artery. In outline:
as §5

Active and inactive are the calls of the source. No cut-off for these calls is given here. A value given as a limit tells only on which side of the number the result lay.

In general, IC50 refers to the concentration that inhibits the measured activity by half. By EC20 is commonly meant the point of the concentration-response curve where the effect stands at 20%. The term inhibition denotes the change of the read-out against control, counted positive when it falls. Regarding `CCC1=C(c2ccc(-n3ccnc3C)cc2)CNC1=O`, in experiment [1], inhibition was half-maximal at 39 µM (IC50). For the same compound, the Increase in the experiment with Canis familiaris [2] was 8%; in the experiment on Canis familiaris [3], 52%; with Canis familiaris [8], 22%; in the experiment with Canis familiaris [9], 80%. The EC20 in the experiment listed under Mustela putorius furo [4] is 4.8 µM. Also, the figures for the Decrease with Canis familiaris [5] and in the experiment on Canis familiaris [7] were 18% and 30%, respectively. For the same compound, the inhibition in the experiment listed under Canis lupus familiaris [6] was below 5%.

Compound `CC1=C(c2ccc(-n3ccnc3)cc2)CNC1=O` yielded an IC50 in experiment [1] of 25 µM. Moreover, the Increase turned out to be 7% in the experiment with Canis familiaris [2], 40% in the experiment with Canis familiaris [3], 19% with Canis familiaris [8] and 75% with Canis familiaris [9]. This compound also displayed an EC20 in the experiment listed under Mustela putorius furo [4] of 2.3 µM. In addition, the Decrease amounted to 3% in the experiment on Canis familiaris [5] and 14% in the experiment on Canis familiaris [7]. For the same compound, in the experiment filed under Canis lupus familiaris [6], the inhibition was 16%.

Take `COc1ccc(C2CNC(=O)C2)cc1OC` (configuration not stated): the inhibition in the experiment listed under Canis lupus familiaris [10] is 36%; in the experiment listed under Canis lupus familiaris [12], 3%. Further, the EC20 result in the experiment listed under Mustela putorius furo [11] was “Not reached”.

As to `COc1ccc(C2=CC(=O)NC2)cc1OC`, the IC50 in experiment [13] stood at 40 µM. In the experiment filed under Canis lupus familiaris [12], this compound had an inhibition of 46%. The compound further gave an EC20 in the experiment filed under Mustela putorius furo [14] of 6.5 µM.

With `COc1ccc(C2=C(C)C(=O)NC2)cc1OC`, the 50% inhibitory concentration (IC50) in [1] stood at 26 µM; in [13], 100 µM. Also, it took 3.8 µM to reach the 20% level in the experiment listed under Mustela putorius furo [4] (EC20).

As to `CCC1=C(c2ccc(-n3ccnc3)cc2)CNC1=O`, in experiment [1], the IC50 is 48 µM. The Increase with Canis familiaris [2] came out at 9%; in the experiment with Canis familiaris [3], 21%; with Canis familiaris [8], 21%; in the experiment with Canis familiaris [9], 44%. The EC20 in the experiment filed under Mustela putorius furo [4] is 10.7 µM. For the same compound, the Decrease in the experiment on Canis familiaris [5] amounted to 13%; in the experiment with Canis familiaris [7], 22%. The compound further yielded an inhibition in the experiment listed under Canis lupus familiaris [6] of 10%.

Consider `Cc1[nH]c(=O)c(C#N)cc1-c1ccncc1` [MILRINONE], for which the Increase in the experiment on Canis familiaris [15] worked out at 81%; in the experiment with Canis familiaris [16], 32%; in the experiment on Canis familiaris [17], 19%; with Canis familiaris [18], 57%. Moreover, in experiment [1], the midpoint of inhibition, the IC50, lay at 5.5 µM. This compound also came in with an EC20 in the experiment listed under Mustela putorius furo [4] of 0.5 µM. In addition, in the experiment filed under Canis lupus familiaris [6], the inhibition was 34%. For the same compound, the figures for the Decrease in the experiment with Canis familiaris [19] and with Canis familiaris [20] were 13% and 30%, respectively.

As for `COc1ccc(C2CNC(=O)C2)cc1OC1CCCC1` (configuration not stated) [ROLIPRAM], in the experiment listed under Mustela putorius furo [11], the EC20 result was “inactive”. Half-maximal inhibition in experiment [13] (IC50) was put at 0.8 µM. The inhibition in the experiment filed under Canis lupus familiaris [12] was 28%.

The compound `CC1=C(c2ccc(-n3ccnc3C)cc2)CNC1=O` had an IC50 in experiment [1] of 30 µM. Besides, the Increase in the experiment on Canis familiaris [2] came to 7%; in the experiment on Canis familiaris [3], 14%; in the experiment with Canis familiaris [8] it was 14%; with Canis familiaris [9], 33%. For the same compound, the EC20 in the experiment filed under Mustela putorius furo [4] worked out at 10.2 µM. Further, the Decrease is 6% in the experiment on Canis familiaris [5] and 10% in the experiment with Canis familiaris [7]. Moreover, the inhibition in the experiment filed under Canis lupus familiaris [6] was 10%.
